Data as given in ChEMBL document CHEMBL1157406, “Cytotoxic metabolites from the fungal endophyte Alternaria sp. and their subsequent detection in its host plant Polygonum senegalense” (J Nat Prod, 2008).
Values after ≈ are worked out from the molar mass of the structure shown.

How the values were obtained:
[1] = biological target: Casein kinase II subunit alpha (Homo sapiens, UniProt P68400); test: Inhibition of recombinant CK2alpha1
Procedure, shortened: (§1)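 Purified recombinant kinase, 50 µL reaction. 1 µM [γ-33P]-ATP with substrate; compound added in 10% DMSO. Tested over several concentrations; IC50 in g/mL.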

[2] = biological target: Receptor tyrosine-protein kinase erbB-2 (Homo sapiens, UniProt P04626); test: Inhibition of recombinant ERBB2; procedure, shortened: as §1
[3] = biological target: Proto-oncogene tyrosine-protein kinase Src (Homo sapiens, UniProt P12931); test: Inhibition of recombinant SRC; conditions: read-out: IC50 (converted); procedure, shortened: as §1
[4] = biological target: Vascular endothelial growth factor receptor 3 (Homo sapiens, UniProt P35916); test: Inhibition of recombinant VEGFR3; procedure, shortened: as §1
[5] = biological target: Insulin-like growth factor 1 receptor (Homo sapiens, UniProt P08069); test: Inhibition of recombinant IGF1R; conditions: read-out: IC50 (converted); procedure, shortened: as §1
[6] = biological target: Cyclin-dependent kinase 4/cyclin D1 (Homo sapiens, UniProt P11802); test: (§2) Inhibition of recombinant CDK4/CycD1; procedure, shortened: as §1
[7] = test system: L5178Y; test: Cytotoxicity against mouse L5178Y cells at 10 ug/ml by MTT assay; type: functional
[8] = biological target: T1, Serine/threonine-protein kinase PLK4 (Homo sapiens, UniProt O00444); test: Inhibition of recombinant SAK
T1 sequence (O00444 whole entry): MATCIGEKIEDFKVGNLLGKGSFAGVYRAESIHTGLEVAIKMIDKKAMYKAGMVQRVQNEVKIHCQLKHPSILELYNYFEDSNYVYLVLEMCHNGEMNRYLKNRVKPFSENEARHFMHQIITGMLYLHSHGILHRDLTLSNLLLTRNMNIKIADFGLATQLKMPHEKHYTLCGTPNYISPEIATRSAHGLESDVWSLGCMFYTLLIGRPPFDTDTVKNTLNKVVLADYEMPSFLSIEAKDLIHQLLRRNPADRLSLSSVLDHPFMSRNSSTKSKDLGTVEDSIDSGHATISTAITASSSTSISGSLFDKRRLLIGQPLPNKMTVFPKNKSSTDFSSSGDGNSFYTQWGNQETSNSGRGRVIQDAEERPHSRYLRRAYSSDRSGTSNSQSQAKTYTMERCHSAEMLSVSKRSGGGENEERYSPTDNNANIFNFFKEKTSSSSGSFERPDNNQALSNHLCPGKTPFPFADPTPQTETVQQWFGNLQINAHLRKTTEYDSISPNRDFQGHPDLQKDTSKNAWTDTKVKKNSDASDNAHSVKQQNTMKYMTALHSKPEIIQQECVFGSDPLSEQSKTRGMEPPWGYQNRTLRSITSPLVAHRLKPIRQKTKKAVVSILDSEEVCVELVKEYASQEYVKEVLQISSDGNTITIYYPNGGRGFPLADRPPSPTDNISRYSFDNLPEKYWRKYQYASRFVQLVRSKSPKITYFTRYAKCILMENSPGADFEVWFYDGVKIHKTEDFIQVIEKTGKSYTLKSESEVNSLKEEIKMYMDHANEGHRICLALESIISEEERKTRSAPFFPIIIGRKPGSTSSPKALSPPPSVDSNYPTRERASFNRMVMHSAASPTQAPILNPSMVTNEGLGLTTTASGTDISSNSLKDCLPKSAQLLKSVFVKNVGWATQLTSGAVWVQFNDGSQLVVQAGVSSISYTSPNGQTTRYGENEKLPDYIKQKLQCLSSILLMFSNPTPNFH

[9] = biological target: Serine/threonine-protein kinase B-raf (Homo sapiens, UniProt P15056, V600E); test: Inhibition of recombinant B-RAF-V600E mutant; procedure, shortened: as §1
[10] = biological target: RAC-alpha serine/threonine-protein kinase (Homo sapiens, UniProt P31749); test: Inhibition of recombinant AKT1; procedure, shortened: as §1
[11] = biological target: T2, Ephrin type-B receptor 4 (Homo sapiens, UniProt P54760); test: Inhibition of recombinant EPHB4; procedure, shortened: as §1
T2 sequence (P54760 whole entry): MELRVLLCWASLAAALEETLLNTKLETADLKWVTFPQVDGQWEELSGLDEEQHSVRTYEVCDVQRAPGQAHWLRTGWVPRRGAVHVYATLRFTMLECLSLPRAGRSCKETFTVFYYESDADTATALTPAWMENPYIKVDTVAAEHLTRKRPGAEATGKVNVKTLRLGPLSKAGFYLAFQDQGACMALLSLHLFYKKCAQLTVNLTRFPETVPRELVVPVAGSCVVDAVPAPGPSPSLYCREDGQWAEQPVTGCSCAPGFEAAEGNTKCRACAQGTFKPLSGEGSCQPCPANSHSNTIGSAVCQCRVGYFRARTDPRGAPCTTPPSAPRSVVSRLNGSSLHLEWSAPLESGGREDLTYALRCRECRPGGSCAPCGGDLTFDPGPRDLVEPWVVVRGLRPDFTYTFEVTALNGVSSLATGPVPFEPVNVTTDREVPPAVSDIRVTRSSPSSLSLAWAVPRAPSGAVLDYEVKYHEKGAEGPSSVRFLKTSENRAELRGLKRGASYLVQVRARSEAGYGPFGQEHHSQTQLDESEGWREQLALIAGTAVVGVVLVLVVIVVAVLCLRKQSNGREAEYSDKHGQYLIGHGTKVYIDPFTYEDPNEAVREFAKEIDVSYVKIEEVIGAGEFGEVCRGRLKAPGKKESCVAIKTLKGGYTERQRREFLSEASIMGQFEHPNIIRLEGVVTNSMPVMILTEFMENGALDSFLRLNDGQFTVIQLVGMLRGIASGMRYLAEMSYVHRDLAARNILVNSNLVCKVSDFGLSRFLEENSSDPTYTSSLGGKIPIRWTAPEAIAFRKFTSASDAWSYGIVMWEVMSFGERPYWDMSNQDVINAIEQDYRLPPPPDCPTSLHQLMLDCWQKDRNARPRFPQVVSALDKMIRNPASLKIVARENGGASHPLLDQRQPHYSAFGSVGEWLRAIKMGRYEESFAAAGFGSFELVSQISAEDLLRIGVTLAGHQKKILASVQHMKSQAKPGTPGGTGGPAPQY

[12] = biological target: Aurora kinase B (Homo sapiens, UniProt Q96GD4); test: Inhibition of recombinant Aurora B; procedure, shortened: as §1
[13] = biological target: Hepatocyte growth factor receptor (Homo sapiens, UniProt P08581); test: Inhibition of recombinant MET; conditions: read-out: IC50 (converted)
[14] = biological target: Vascular endothelial growth factor receptor 2 (Homo sapiens, UniProt P35968); test: Inhibition of recombinant VEGFR2; procedure, shortened: as §1
[15] = biological target: Angiopoietin-1 receptor (Homo sapiens, UniProt Q02763); test: Inhibition of recombinant TIE2; procedure, shortened: as §1
[16] = biological target: Cyclin-dependent kinase 2 (Homo sapiens, UniProt P24941); test: Inhibition of recombinant CDK2/CycA; procedure, shortened: as §1
[17] = test system: L5178Y; test: Cytotoxicity against mouse L5178Y cells by MTT assay; type: functional, cell-based
Procedure, shortened: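 Mouse L5178Y lymphoma cells; MTT microculture tetrazolium read-out, relative to untreated controls. Vehicle controls with 0.1% EGMME/DMSO. Triplicate wells, experiment repeated three times.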

[18] = biological target: Insulin receptor (Homo sapiens, UniProt P06213); test: Inhibition of recombinant INSR; conditions: read-out: IC50 (converted)
[19] = biological target: Platelet-derived growth factor receptor beta (Homo sapiens, UniProt P09619); test: Inhibition of recombinant PDGFRbeta
[20] = biological target: Cyclin-dependent kinase 4/cyclin D1 (Homo sapiens, UniProt P11802+P24385); test: as §2; procedure, shortened: as §1

Receptor tyrosine-protein kinase erbB-2, sequence (P04626 whole entry): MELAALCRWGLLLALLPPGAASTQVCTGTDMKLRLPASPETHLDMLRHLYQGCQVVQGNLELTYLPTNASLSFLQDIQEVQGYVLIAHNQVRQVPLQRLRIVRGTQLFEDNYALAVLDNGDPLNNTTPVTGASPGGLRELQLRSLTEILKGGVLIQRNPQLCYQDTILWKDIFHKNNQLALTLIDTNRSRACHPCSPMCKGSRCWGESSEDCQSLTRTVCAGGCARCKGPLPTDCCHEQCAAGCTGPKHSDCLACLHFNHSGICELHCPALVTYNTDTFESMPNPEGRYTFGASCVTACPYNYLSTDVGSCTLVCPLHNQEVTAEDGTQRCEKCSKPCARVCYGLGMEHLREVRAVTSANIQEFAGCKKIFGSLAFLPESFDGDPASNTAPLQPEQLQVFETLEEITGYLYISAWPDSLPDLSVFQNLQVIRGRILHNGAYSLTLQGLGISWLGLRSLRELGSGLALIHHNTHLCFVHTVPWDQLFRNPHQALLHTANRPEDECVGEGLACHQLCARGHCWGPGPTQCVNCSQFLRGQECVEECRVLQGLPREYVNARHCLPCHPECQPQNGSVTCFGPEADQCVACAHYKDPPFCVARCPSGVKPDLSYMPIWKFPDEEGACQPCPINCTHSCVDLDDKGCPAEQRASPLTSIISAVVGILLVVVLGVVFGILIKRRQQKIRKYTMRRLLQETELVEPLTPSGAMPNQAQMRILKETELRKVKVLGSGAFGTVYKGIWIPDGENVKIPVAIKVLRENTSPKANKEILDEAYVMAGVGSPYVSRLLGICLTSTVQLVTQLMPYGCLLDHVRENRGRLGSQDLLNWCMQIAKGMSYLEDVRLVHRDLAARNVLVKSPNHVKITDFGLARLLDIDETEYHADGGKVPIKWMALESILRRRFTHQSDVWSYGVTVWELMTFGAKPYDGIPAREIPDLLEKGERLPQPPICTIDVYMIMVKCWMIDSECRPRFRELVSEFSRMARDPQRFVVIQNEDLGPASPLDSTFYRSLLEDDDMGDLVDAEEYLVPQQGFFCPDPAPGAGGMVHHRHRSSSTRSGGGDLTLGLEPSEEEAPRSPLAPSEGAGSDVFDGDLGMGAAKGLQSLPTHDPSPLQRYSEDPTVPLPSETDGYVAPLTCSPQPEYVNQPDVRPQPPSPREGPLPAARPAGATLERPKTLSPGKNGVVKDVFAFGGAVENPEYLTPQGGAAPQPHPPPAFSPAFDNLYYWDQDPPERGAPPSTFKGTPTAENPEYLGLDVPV
Insulin-like growth factor 1 receptor, sequence (P08069 31-736 limits assumed): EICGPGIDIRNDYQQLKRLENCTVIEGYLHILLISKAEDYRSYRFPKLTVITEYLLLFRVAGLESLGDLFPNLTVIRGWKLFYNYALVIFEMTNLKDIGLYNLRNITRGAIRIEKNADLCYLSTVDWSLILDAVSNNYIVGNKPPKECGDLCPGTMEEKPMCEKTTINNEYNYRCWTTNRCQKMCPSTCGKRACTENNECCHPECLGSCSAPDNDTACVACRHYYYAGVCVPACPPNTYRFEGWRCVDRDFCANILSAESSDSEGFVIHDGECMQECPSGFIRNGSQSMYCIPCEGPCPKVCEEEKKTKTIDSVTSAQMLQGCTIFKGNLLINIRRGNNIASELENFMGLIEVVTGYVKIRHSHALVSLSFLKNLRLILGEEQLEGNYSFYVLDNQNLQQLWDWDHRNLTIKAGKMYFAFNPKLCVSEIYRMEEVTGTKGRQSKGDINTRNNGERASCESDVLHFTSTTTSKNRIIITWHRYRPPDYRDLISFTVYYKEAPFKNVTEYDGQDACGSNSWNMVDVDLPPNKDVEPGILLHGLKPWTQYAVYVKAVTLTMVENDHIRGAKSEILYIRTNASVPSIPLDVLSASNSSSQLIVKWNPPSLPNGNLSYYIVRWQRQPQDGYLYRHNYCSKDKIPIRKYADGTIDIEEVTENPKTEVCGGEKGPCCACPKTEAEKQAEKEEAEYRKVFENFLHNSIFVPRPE
Insulin-like growth factor 1 receptor, sequence (P08069 741-1367 limits assumed): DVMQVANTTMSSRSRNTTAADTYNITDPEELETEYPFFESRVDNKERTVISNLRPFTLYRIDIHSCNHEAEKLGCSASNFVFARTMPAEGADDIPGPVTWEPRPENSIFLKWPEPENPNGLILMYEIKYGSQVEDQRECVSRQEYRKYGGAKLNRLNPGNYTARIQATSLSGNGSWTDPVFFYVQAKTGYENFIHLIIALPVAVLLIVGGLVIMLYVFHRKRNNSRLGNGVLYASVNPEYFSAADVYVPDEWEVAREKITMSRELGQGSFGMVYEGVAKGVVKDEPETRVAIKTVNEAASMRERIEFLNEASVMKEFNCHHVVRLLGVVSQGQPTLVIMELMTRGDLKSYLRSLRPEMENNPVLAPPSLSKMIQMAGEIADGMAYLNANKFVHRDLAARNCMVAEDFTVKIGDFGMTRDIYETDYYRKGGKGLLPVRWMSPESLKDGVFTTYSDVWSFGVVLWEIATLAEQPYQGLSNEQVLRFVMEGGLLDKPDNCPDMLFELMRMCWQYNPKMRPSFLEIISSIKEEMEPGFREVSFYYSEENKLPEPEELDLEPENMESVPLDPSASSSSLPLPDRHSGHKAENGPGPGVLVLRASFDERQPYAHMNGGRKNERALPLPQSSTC
Proto-oncogene tyrosine-protein kinase Src, sequence (P12931 2-536 limits assumed): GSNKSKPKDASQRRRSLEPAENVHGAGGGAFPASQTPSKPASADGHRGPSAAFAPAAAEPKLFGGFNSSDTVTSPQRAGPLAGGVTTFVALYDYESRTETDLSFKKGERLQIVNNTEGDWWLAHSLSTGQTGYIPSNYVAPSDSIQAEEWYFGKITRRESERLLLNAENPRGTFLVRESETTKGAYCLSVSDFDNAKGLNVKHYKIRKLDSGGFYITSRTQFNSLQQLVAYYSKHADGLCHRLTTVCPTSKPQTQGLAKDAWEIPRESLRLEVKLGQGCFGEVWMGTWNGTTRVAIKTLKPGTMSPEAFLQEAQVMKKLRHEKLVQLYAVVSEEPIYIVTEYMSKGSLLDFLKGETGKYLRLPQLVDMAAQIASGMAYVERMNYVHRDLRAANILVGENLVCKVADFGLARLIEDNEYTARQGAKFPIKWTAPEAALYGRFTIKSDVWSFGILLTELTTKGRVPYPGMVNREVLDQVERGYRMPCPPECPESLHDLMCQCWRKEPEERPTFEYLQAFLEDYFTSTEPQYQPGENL
Vascular endothelial growth factor receptor 2, sequence (P35968 whole entry): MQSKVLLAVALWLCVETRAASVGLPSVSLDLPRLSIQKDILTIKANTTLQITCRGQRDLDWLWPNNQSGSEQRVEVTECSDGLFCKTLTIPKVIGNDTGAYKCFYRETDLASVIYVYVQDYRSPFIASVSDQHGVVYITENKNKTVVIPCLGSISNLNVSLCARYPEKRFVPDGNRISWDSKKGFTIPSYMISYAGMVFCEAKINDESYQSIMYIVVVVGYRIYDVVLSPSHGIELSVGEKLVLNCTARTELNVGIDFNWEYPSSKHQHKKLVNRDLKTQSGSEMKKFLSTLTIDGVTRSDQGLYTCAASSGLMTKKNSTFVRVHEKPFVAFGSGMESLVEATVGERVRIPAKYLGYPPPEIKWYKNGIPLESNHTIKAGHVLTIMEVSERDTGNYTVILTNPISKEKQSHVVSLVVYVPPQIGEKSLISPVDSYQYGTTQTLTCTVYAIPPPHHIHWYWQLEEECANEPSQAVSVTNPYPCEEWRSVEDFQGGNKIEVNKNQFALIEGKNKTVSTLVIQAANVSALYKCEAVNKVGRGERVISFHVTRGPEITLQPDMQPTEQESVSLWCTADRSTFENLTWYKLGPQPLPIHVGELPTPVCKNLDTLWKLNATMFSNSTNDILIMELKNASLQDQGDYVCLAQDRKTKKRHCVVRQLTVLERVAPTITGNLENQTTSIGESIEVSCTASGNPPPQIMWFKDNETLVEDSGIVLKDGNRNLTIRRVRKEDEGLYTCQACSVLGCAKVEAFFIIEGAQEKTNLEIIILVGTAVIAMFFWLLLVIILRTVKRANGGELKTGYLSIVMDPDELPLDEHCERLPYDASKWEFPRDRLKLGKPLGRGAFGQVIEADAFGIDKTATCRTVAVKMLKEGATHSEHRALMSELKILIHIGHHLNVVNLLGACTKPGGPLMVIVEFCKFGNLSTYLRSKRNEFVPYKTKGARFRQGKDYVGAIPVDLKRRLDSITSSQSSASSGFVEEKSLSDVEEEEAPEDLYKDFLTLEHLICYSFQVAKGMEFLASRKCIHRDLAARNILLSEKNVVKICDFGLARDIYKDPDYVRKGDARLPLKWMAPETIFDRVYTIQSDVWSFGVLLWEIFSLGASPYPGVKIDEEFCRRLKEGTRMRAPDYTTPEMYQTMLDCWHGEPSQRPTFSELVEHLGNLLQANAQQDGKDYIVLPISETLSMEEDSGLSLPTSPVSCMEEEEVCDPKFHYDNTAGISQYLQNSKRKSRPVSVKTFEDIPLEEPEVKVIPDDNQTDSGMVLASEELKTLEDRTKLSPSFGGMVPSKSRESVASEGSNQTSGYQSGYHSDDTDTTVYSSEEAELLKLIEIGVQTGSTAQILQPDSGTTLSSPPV
Casein kinase II subunit alpha, sequence (P68400 whole entry): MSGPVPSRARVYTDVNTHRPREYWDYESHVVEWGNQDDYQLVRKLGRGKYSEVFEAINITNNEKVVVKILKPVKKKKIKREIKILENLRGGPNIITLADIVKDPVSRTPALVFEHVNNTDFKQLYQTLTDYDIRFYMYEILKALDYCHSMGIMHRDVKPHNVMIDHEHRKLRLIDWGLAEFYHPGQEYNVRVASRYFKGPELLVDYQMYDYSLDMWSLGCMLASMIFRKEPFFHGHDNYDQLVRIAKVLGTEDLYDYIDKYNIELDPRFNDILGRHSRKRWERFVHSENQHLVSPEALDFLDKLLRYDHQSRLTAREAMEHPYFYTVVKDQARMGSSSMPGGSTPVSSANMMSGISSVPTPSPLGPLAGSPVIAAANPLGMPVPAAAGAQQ

Row | Structure (SMILES) | IC50 [1] [×10⁻⁵ g/ml] | IC50 [2] [×10⁻⁵ g/ml] | IC50 [3] [µM] | IC50 ([4]; read-out: IC50 (converted)) [µM] | IC50 [5] [µM] | IC50 [6] [µM] | Activity [7] [%] | IC50 ([8]; read-out: IC50 (converted)) [µM] | IC50 ([9]; read-out: IC50 (converted)) [µM] | IC50 [10] [×10⁻⁵ g/ml] | IC50 ([11]; read-out: IC50 (converted)) [µM] | IC50 [12] [×10⁻⁷ g/ml] | IC50 [13] [µM] | IC50 ([14]; read-out: IC50 (converted)) [µM] | IC50 ([15]; read-out: IC50 (converted)) [µM] | IC50 [16] | EC50 [17] [µg/mL] | IC50 [18] [µM] | IC50 ([12]; read-out: IC50 (converted)) [µM] | further results
1 | O=C1C[C@H](O)[C@@H]2c3c(ccc(O)c31)-c1ccc(O)c3c1[C@@]2(O)CCC3=O [ALTERTOXIN I] | > 1 | > 1 | 5.96 | 7.95 | 4.82 | 18.2 | 77.3 | 4.82 | 19 | > 1 | 25.3 | 9.8 | 19.9 | 3.97 | 25 | > 1 ×10⁻⁵ g/ml |  |  |  | 
2 | COc1cc(O)c(C(=O)O)c(-c2cc(O)c(O)cc2C)c1 [ALTENUSIN] | > 1 | > 1 | 28.6 |  | 16.9 | 15.5 | 1.2 | 11 | 11.4 | > 1 | 32.4 |  | 14.8 | 17.2 | 33.8 | > 1 ×10⁻⁵ g/ml | 6.8 (≈ 23.4 µM) | 19.3 | 3.79 | IC50 [4]: > 1 ×10⁻⁵ g/ml
3 | Cc1cc(O)c(O)cc1-c1cc(O)cc(O)c1C(=O)O | > 1 | > 1 | 17 | 24.6 | 8.69 | 15.9 | 0.8 | 6.15 | 26.8 | > 1 | 21.4 |  | 9.05 | 13.8 | 13.8 | > 1 ×10⁻⁵ g/ml | 6.2 (≈ 22.4 µM) |  | 5.43 | IC50 ([19]; read-out: IC50 (converted)): 21 µM
4 | Cc1cc(O)cc2oc(=O)c3c(O)cc(OS(=O)(=O)O)cc3c12 |  |  | 16.6 | 5.03 | 14.5 | 7.98 | 0.9 |  |  | > 1 | 9.16 | 2.2 | 22.5 |  | 20.1 | 8.4 ×10⁻⁷ g/ml | 4.5 (≈ 13.3 µM) | 8.57 |  | IC50 ([1]; read-out: IC50 (converted)): 5.91 µM; IC50 ([2]; read-out: IC50 (converted)): 24.8 µM; IC50 [8]: 3.8 ×10⁻⁷ g/ml; IC50 [9]: 7.4 ×10⁻⁷ g/ml; IC50 [14]: 7 ×10⁻⁷ g/ml
5 | COc1cc(O)c(C(=O)O)c(C2=C(C)C[C@@H](O)C2=O)c1 [ALTERNARIENONIC ACID] | > 1 | > 1 | 16.5 | 13.3 | 12.9 |  | 101.2 | 8.98 | 32.3 | > 1 |  |  | 33.8 | 18.3 |  | > 1 ×10⁻⁵ g/ml |  | 29.1 | 10.8 | IC50 [19]: > 1 ×10⁻⁵ g/ml; IC50 [20]: > 1 ×10⁻⁵ g/ml; IC50 [11]: > 1 ×10⁻⁵ g/ml; IC50 [15]: > 1 ×10⁻⁵ g/ml
